T cruzi repl: inhibitors of intracellular T. cruzi growth, primary screen, luminescence, NIH3T3 host cells | T. cruzi beta-gal in NIH3T3, 90 h | inhibition, % (test concentration not listed) | actives 1.4% (n = 300,000) | AID 1885, 2009;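 active = mean inhibition across valid replicates above about 55%, limit read from the data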;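 also: signal also drops with host cell toxicity which is not excluded here; 0% = plate median of DMSO wells and 100% = zero luminescence signal; higher percent means less beta-gal luminescence so fewer parasites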
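Test system: β-gal T. cruzi (Tulahuen C4) inside NIH/3T3 cells / Quantity: 5,000 cells/well / Measured by: luminescence from GalScreen with 0.05% NP40, read after 60 min / Medium: DMEM plus 2% FBS / Measure: parasite load inhibition, % / Reagent: Tulahuen C4 trypomastigotes, 5000/well / Schedule: co-culture of at least 90 h after 3 h attachment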
ARNT TACC3 PPI: disruptors of ARNT/TACC3 protein interaction, primary screen, biochemical, AlphaScreen, single concentration; Transforming acidic coiled-coil-containing protein 3 (Homo sapiens), Q9Y6A5; AlphaScreen His-ARNT PAS-B/GST-TACC3 binding, luminescence; TACC3 fragment carries E629A point mutation; inhibition, % at 9.99 µM; actives 0.66% (n = 390,000); AID 623870, 2012;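 active = mean inhibition of replicates at least 50% and at least half of replicates each reaching 50%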;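 also: 0% = complete ARNT plus TACC3 wells and 100% = ARNT alone without TACC3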
HIF activator: HIF pathway transcriptional activators, primary screen, cell-based, U2OS HRE-luciferase, luminescence. U2OS HRE-luciferase reporter; normalized: DMSO 0%, desferrioxamine 100%. activation, % at 7.5 µM (by protocol). actives 0.32% (n = 300,000);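 active = mean activation of at least 10% of the iron chelator positive control signal, with at least half of replicates also reaching 10%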
AI-2 QS modul: Vibrio harveyi AI-2 quorum sensing modulators, primary screen, JMH597 strain, luminescence/OD600 ratio | Vibrio harveyi JMH597 AI-2 luminescence/OD600 ratio, 9 h; hits give low values; strain lacks LuxN and CqsS sensors; 0 = neutral-control median | activity change, % at 7.5 µM | actives 0.4% (n = 300,000) | AID 2094, 2009; in the data active = activity change below about -75%, passing the limit was not always enough;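 also: luminescence divided by OD600 gain over 9 h not by final OD600 alone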
AlphaScreen ctr: AlphaScreen signal interference compounds, dose response, artefact control for ARNT-TACC3 interaction inhibitor project, biochemical, luminescence, cherry-pick; shares compounds with ARNT TACC3 PPI; actives 50% (n = 1,200); His-ARNT PASB-GST AlphaScreen artifact counter-screen; AC50, µM (series often up to 68 µM), inactives show at the top dose activity change, negative = signal decrease;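 active = every separate test run was called active for a drop in luminescence, with AC50 within twice the top valid dose, actives reach about 71 µM in these data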
Active calls of the source: *; ? = inconclusive; . = no result shown; + = active, no number; [ ] = remark or other dose. An excerpt weighted towards active compounds, which were near 2% of everything screened.

SMILES	T cruzi repl	ARNT TACC3 PPI	HIF activator	AI-2 QS modul	AlphaScreen ctr
O=C(NN=Cc1c(O)ccc2ccccc12)c1ccncc1	.	56.3*	.	.	49.1µM*
COc1cc(C2Nc3ccccc3C(=O)N2NS(C)(=O)=O)c([N+](=O)[O-])cc1OC (stereo not given)	-1.4	+	-1.1	24.9	-11.1%
Cc1cc(C)n2nc(-c3cccc(Br)c3)cc2n1	-7.3	51.3*	4.3	6.8	8.2%
O=C(N[C@@H]1CC[C@H](CCn2cc(-c3ccccn3)nn2)O[C@H]1CO)c1ccccc1	.	76.1*	.	.	60.1µM*
O=C1CN(C(=O)COC(=O)c2ccc([N+](=O)[O-])o2)c2ccccc2N1	.	41.6*	.	.	-1.4%
CNC(=S)N/N=C/c1ccc(-c2cccc(C(=O)O)c2)o1	-0.7	6.9	-2.7	16.5	.
C[C@@H]1CN([C@@H](C)CO)C(=O)Cc2cc(NC(=O)NC3CCCCC3)ccc2O[C@@H]1CN(C)S(=O)(=O)c1ccc(Cl)cc1	.	-5.6	.	.	.
O=C(N/N=C/c1ccccc1)c1ccco1	-4.6	-0.6	2.4	7.0	.
CCNC(=O)C[C@@H]1CC[C@@H]2[C@@H](COc3ccc(NC(=O)Nc4ccc(C)cc4)cc3C(=O)N2C)O1	.	1.9	.	.	.
C[C@@H]1CCCCO[C@@H](CN(C)C(=O)Nc2cccc3ccccc23)[C@H](C)CN([C@H](C)CO)C(=O)c2cc(NS(=O)(=O)c3cn(C)cn3)ccc2O1	.	27.8	.	.	.
Cc1sc2nc(CSc3ccccc3)nc(N3CCC(C(N)=O)CC3)c2c1C	19.0	-2.1	-1.5	0.6	.
Cc1[nH][nH]c(=O)c1C(c1ccc(O)c(Br)c1)c1c(C)[nH][nH]c1=O	-22.6	33.1*	-6.2	35.9	-34.3%
C/C=C/c1ccc([C@H]2[C@@H](CO)N(Cc3ccccn3)[C@@H]2CNC(C)=O)cc1	.	30.1*	.	.	-11.0%[42 µM]
O=C(N/N=C/c1cc([N+](=O)[O-])ccc1O)c1ccncc1	-1.9	56.6*	1.5	-90.6*	12.4µM*
O=C(CSc1ccc(-c2cccnc2)nn1)N1CCCc2ccccc21	-4.3	.	-0.1	40.6	.
CO[C@H]1CN(C)C(=O)c2ccc(NC(=O)C3CC3)cc2OC[C@@H](C)N(C(=O)C2CCOCC2)C[C@@H]1C	.	-4.9	.	.	.
c1ccc(-c2nnc(-c3ccccn3)nc2NCCN2CCOCC2)cc1	.	.	.	.	0.833µM*
O=S(=O)(NC[C@@H]1[C@@H](c2ccccc2)[C@@H](CO)N1CC1CC1)c1ccccc1	.	-3.4	.	.	.
CC(=O)n1cc([C@H]2C=C(C(=O)N3CCCCCCC3)O[C@@H](OCCCCO)C2)c2ccccc21	.	8.1	.	.	.
N#C/C(=C\C=C\c1ccccc1)C(=O)Nc1ccccc1	8.1	-13.3	-0.2	29.7	.
CCOC(=O)c1c(C)[nH]c(N=Nc2cccc(C)c2)c1C	15.7	36.2*	2.9	46.8	21.3µM*
COC(=O)c1ccc(NC(=O)CSc2ccc(-c3ccccn3)nn2)cc1	3.0	59.7*	0.1	5.8	-37.3%
Brc1ccc(OCc2nc(-c3ccccn3)n[nH]2)cc1	-48.0	57.6*	1.6	-13.1	22.5µM*
C[C@@H]1CCCCO[C@@H](CN(C)C(=O)NC2CCCCC2)[C@@H](C)CN([C@H](C)CO)C(=O)c2cc(NC(=O)Nc3ccccc3)ccc2O1	.	-6.2	.	.	.
C[C@H]1CCCCO[C@@H](CN(C)S(=O)(=O)c2cn(C)cn2)[C@@H](C)CN([C@@H](C)CO)C(=O)c2cc(NC(=O)Nc3ccccc3)ccc2O1	.	2.7	.	.	.
SMILES	T cruzi repl	ARNT TACC3 PPI	HIF activator	AI-2 QS modul	AlphaScreen ctr
Cc1noc(C)c1S(=O)(=O)N(C)C[C@H]1OCCCC[C@@H](C)Oc2ccc(NC(=O)C3CCCCC3)cc2C(=O)N([C@@H](C)CO)C[C@H]1C	.	-5.5	.	.	.
Cc1ccc2[nH]c(C)c(CCN(Cc3cccnc3)C(=S)NC(C)(C)C)c2c1	34.0	2.2	-1.0	14.9	.
COCCn1c(C)cc(C(=O)COC(=O)c2ccc([N+](=O)[O-])o2)c1C	3.1	52.2*	2.9	35.1	-16.1%
NC(=S)N/N=C/c1ccc(-c2ccccc2)o1	15.9	8.2	1.4	?	.
Cc1[nH]cnc1CN1CCc2c(c3ccccc3n2C)C1=O	22.2	27.9*	0.5	-1.0	-8.4%
C[C@@H](NC(=O)C[C@@H]1CC[C@@H]2[C@@H](COc3ccc(NS(=O)(=O)c4ccc(Cl)cc4)cc3C(=O)N2C)O1)c1ccccc1	.	-7.4	.	.	.

Assay outcomes deposited in PubChem by Broad Institute.
